Assay results pooled from the literature.
Cell line: MOLT-4
Read-out: cell growth or viability

| Compound | method | time | IC50 |
| --- | --- | --- | --- |
| Cc1nc(Nc2ncc(C(=O)Nc3c(C)cccc3Cl)s2)cc(N2CC[C@H](O)C2)n1 | ATP luminescence | 72 h | > 10000 nM |
| O=C(CSc1nc2ccccc2s1)N/N=C/c1ccc(OCC(=O)Nc2ccc(Br)cc2)cc1 | MTS | 72 h | > 100000 nM |
| O=C(NO)c1ccc(Cn2cnc3c(Nc4ccc(F)c(Cl)c4)ncnc32)cc1 | MTT | 72 h | 660 nM |
| CN1CCC(NC2CCc3[nH]c4c(C(N)=O)ccc(-c5ccccc5Cl)c4c3C2)CC1 (centres unmarked) | – | 96 h | 18.7 nM |
| CCS(=O)(=O)NC(=O)c1nc(N2CCc3cccc(C(=O)Nc4nc5ccccc5s4)c3C2)ccc1-c1cnn(CC23CC4CC(CC(C4)C2)C3)c1C | MTS | 48 h | 5.1 nM |
| COc1cccc2c1C(=O)c1c(O)c3c(c(O)c1C2=O)C[C@@](O)(C(=O)CO)C[C@@H]3O[C@H]1C[C@H](N)[C@H](O)[C@H](C)O1 | – | 96 h | 2.61 nM |
| COc1ccc(Nc2ncnc3c2ncn3Cc2ccc(C(=O)Nc3ccccc3N)cc2)cc1 | MTT | 72 h | 610 nM |
| COc1cc([C@@H]2c3cc4c(cc3[C@@H](O[C@@H]3O[C@@H]5CO[C@@H](C)O[C@H]5[C@H](O)[C@H]3O)[C@H]3COC(=O)[C@H]23)OCO4)cc(OC)c1O | MTS | 72 h | 180 nM |
| Cc1c(-c2ccc(N3CCc4cccc(C(=O)Nc5nc6ccccc6s5)c4C3)nc2C(=O)O)cnn1CC12CC3CC(C1)CC(C(=O)NCCCCCCCCCCCCNc1cccc4c1C(=O)N(C1CCC(=O)NC1=O)C4=O)(C3)C2 (centres unmarked) | MTS | 48 h | 49.4 nM |
| O=C(CSc1nc2ccccc2s1)N/N=C/c1ccc(OCC(=O)Nc2cccc(Br)c2)cc1 | MTS | 72 h | > 100000 nM |
| O=C(NO)c1ccc(Cn2cnc3c(Nc4ccc(Cl)cc4)ncnc32)cc1 | MTT | 72 h | 190 nM |
| Cc1ncsc1-c1ccc([C@H](C)NC(=O)[C@@H]2C[C@@H](O)CN2C(=O)[C@@H](NC(=O)CCCCCS(=O)(=O)NC(=O)c2nc(N3CCc4cccc(C(=O)Nc5nc6ccccc6s5)c4C3)ccc2-c2cnn(CC34CC5CC(CC(C5)C3)C4)c2C)C(C)(C)C)cc1 | MTS | 48 h | 4 nM |
| COc1ccc(Nc2ncnc3c2ncn3Cc2ccc(C(=O)NO)cc2)cc1 | MTT | 72 h | 460 nM |
| Cc1ncsc1-c1ccc([C@H](C)NC(=O)[C@@H]2C[C@@H](O)CN2C(=O)[C@@H](NC(=O)CCCCCCS(=O)(=O)NC(=O)c2nc(N3CCc4cccc(C(=O)Nc5nc6ccccc6s5)c4C3)ccc2-c2cnn(CC34CC5CC(CC(C5)C3)C4)c2C)C(C)(C)C)cc1 | MTS | 48 h | 4.5 nM |
